How the values were obtained:
Human betaherpesvirus 5 [1] = assay: Antiviral activity against Human cytomegalovirus AD169 infected in HEL cells assessed as inhibition of virus plaque formation; assay type: functional, cell-based; conditions: Human betaherpesvirus 5, AD169, HEL
Human alphaherpesvirus 1 [2] = assay: Antiviral activity against Herpes simplex virus 1 KOS infected in HEL cells assessed as inhibition of virus plaque formation; assay type: functional, cell-based; conditions: Human alphaherpesvirus 1, KOS
Human alphaherpesvirus 3 [3] = assay: Antiviral activity against thymidine Kinase expressing Varicella-Zoster virus OKA infected in HEL cells assessed as inhibition of virus plaque formation; assay type: functional, cell-based; conditions: Human alphaherpesvirus 3, OKA
In short: (§1)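 Confluent HEL cell monolayers were infected with 20 PFU of VZV and incubated with varying compound concentrations. Plaques were scored once plaque formation was complete in untreated infected controls.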

Human betaherpesvirus 5 [4] = assay: Antiviral activity against Human cytomegalovirus Davis infected in HEL cells assessed as inhibition of virus plaque formation; assay type: functional, cell-based; conditions: Human betaherpesvirus 5, Davis
Human alphaherpesvirus 3 [5] = assay: Antiviral activity against thymidine kinase deficient Varicella-Zoster virus 07-1 infected in HEL cells assessed as inhibition of virus plaque formation; assay type: functional, cell-based; conditions: Human alphaherpesvirus 3, 07-1, HEL
In short: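 Confluent HEL fibroblast monolayers were infected with 20 PFU of TK⁻ VZV strain 07-1 and incubated with varying compound concentrations. Plaques were recorded once plaque formation reached completion in untreated infected controls.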

Human alphaherpesvirus 1 [6] = assay: Antiviral activity against thymidine kinase-deficient acyclovir-resistant Herpes simplex virus 1 KOS infected in HEL cells assessed as inhibition of virus plaque formation; assay type: functional, cell-based; conditions: Human alphaherpesvirus 1, KOS
Human alphaherpesvirus 2 = assay: Antiviral activity against Herpes simplex virus 2 G infected in HEL cells assessed as inhibition of virus plaque formation; assay type: functional, cell-based; conditions: Human alphaherpesvirus 2, strain G
[7] = Cytotoxicity against HEL cells assessed as alteration of cell morphology after 3 days by microscopic method; assay type: toxicity, cell-based; conditions: human
In short: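 HEL cultures were exposed to compound at varying concentrations. Cytotoxicity was recorded as the minimum cytotoxic concentration, the lowest concentration giving a microscopically detectable alteration of cell morphology.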

[8] = Cytotoxicity against HEL cells assessed as growth inhibition after 3 days by coulter counter method; assay type: toxicity, cell-based; conditions: human; for CC50: hel, 72 h; for CC50 at 72 h: HEL cells
In short: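 HEL cells were seeded at 5×10^3 cells/well and allowed to grow for 24 h. Medium with varying compound concentrations was then added, and cells were incubated for 3 days at 37 °C before counting with a Coulter counter.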

Human alphaherpesvirus 3 [9] = assay: Antiviral activity against thymidine kinase deficient Varicella-Zoster virus YS-R infected in HEL cells assessed as inhibition of virus plaque formation; assay type: functional, cell-based; conditions: Human alphaherpesvirus 3, YS-R; in short: as §1

| SMILES | EC50 (Human betaherpesvirus 5 [1]) | EC50 (Human alphaherpesvirus 1 [2]) | EC50 (Human alphaherpesvirus 3 [3]) | EC50 (Human betaherpesvirus 5 [4]) | EC50 (Human alphaherpesvirus 3 [5]) | EC50 (Human alphaherpesvirus 1 [6]) | EC50 (Human alphaherpesvirus 2) | MCC at 72 h [7] | CC50 [8] | EC50 (Human alphaherpesvirus 3 [9]) | CC50 at 72 h [8] |
| --- | --- | --- | --- | --- | --- | --- | --- | --- | --- | --- | --- |
| Cn1cc(CCNCc2ccc(Cl)cc2)c2ccccc21 | > 20 µM | > 20 µM | > 4 µM | > 20 µM | > 4 µM | > 20 µM | > 20 µM | 20 µM | 22 µM | – | – |
| COc1ccc(CNCCc2cn(C)c3ccccc23)cc1 | > 20 µM | > 20 µM | > 20 µM | > 20 µM | > 20 µM | > 20 µM | > 20 µM | 100 µM | 28 µM | – | – |
| Cn1cc(CCNCCc2ccc(-c3ccccc3)cc2)c2ccccc21 | > 4 µM | > 100 µM | – | > 4 µM | > 4 µM | > 100 µM | > 100 µM | > 4 µM | 20 µM | – | – |
| CC(=O)N(CCc1cn(C)c2ccccc12)Cc1ccc2ccccc2c1 | – | – | > 4 µM | – | > 4 µM | – | – | 20 µM | – | – | – |
| CC(=O)N(CCc1cn(C)c2ccccc12)Cc1cccc2ccccc12 | – | – | > 20 µM | – | > 20 µM | – | – | 100 µM | – | – | – |
| CC(=O)N(CCc1cn(C)c2ccccc12)c1cccc2ccccc12 | – | – | > 20 µM | – | > 20 µM | – | – | 100 µM | – | – | – |
| CC(=O)N(CCc1cn(C)c2ccccc12)Cc1ccc(-c2ccccc2)cc1 | – | – | > 20 µM | – | > 20 µM | – | – | 100 µM | – | – | – |
| Cn1cc(CCNc2ccc3ccccc3c2)c2ccccc21 | 76 µM | > 100 µM | > 100 µM | 100 µM | > 100 µM | > 100 µM | > 100 µM | > 100 µM | 41 µM | – | – |
| COC(=O)c1ccc(CNCCc2cn(Cc3ccc(-c4ccccc4)cc3)c3ccccc23)cc1 | > 4 µM | > 100 µM | – | > 4 µM | > 4 µM | > 100 µM | > 100 µM | 20 µM | 7.3 µM | > 4 µM | – |
| CC(=O)N(CCc1cn(C)c2ccccc12)c1ccc2ccccc2c1 | – | – | > 4 µM | – | > 4 µM | – | – | 20 µM | – | – | – |
| CCCn1cc(CNCCc2ccc(-c3ccccc3)cc2)c2ccccc21 | – | > 100 µM | > 0.8 µM | > 0.16 µM | > 0.8 µM | > 100 µM | > 100 µM | 4 µM | 1.7 µM | – | – |
| Cn1cc(CCN(CCc2ccc(-c3ccccc3)cc2)C(=O)C2CCCCC2)c2ccccc21 | – | – | > 4 µM | – | > 4 µM | – | – | 20 µM | – | – | – |
| CC(=O)N(CCc1ccc(-c2ccccc2)cc1)CCc1cn(C)c2ccccc12 | – | > 100 µM | 2.5 to 3.6 µM | > 4 µM | 1.7 to 3.1 µM | > 100 µM | > 100 µM | 20 to 35 µM | 31 to 39 µM | 2.1 µM | – |
| Cn1cc(CCN(CCc2ccc(-c3ccccc3)cc2)C(=O)c2ccccc2)c2ccccc21 | – | – | 20 µM | – | 20 µM | – | – | > 100 µM | – | – | – |
| Cn1cc(CCN(CCc2ccc(-c3ccccc3)cc2)C(=O)CCN2CCOCC2)c2ccccc21 | – | – | > 4 µM | – | > 4 µM | – | – | 20 µM | – | – | – |
| CCCn1cc(C(=O)c2ccc(Cl)cc2)c2ccccc21 | – | > 100 µM | > 100 µM | > 100 µM | > 100 µM | > 100 µM | > 100 µM | > 100 µM | > 100 µM | – | – |
| CCCn1cc(CN2CCCCC2)c2cc(NC(=O)c3ccccc3)ccc21 | – | > 100 µM | > 20 µM | > 20 µM | > 20 µM | > 100 µM | > 100 µM | 100 µM | 31 µM | – | – |
| CCCn1cc(CN2CCCCC2)c2cc(CNc3ccc(Cl)cc3)ccc21 | – | > 20 µM | > 4 µM | > 4 µM | > 4 µM | > 20 µM | > 20 µM | 20 µM | 15 µM | – | – |
| c1ccc(-c2ccc(Cn3cc(CN4CCCCC4)c4ccccc43)cc2)cc1 | – | > 20 µM | > 4 µM | > 4 µM | > 4 µM | > 20 µM | > 20 µM | 20 µM | 6.9 µM | – | – |
| Cn1cc(CCN(CCc2ccc(-c3ccccc3)cc2)C(=O)OC(C)(C)C)c2ccccc21 | – | – | > 4 µM | – | > 4 µM | – | – | 20 µM | – | – | – |
| CC(=O)N(CCc1cn(C)c2ccccc12)Cc1ccc(Oc2ccccc2)cc1 | – | – | > 4 µM | – | > 4 µM | – | – | 20 µM | – | – | – |
| CCCn1cc(CN2CCCCC2)c2ccccc21 | > 4 µM | > 100 µM | > 100 µM | > 4 µM | > 100 µM | > 100 µM | > 100 µM | > 100 µM | > 100 µM | – | – |
| CCCn1cc(CNCCc2ccc(-c3ccccc3)cc2)c2cc(CNc3ccc(Cl)cc3)ccc21 | – | > 4 µM | > 4 µM | > 4 µM | > 4 µM | > 4 µM | > 4 µM | 20 µM | 9.7 µM | – | – |
| Nc1nc2c(ncn2COCCO)c(=O)[nH]1 [ACYCLOVIR] | – | – | – | – | – | – | – | 250 to 440 µM | – | – | 191 to 224 µM |
| O=c1[nH]c(=O)n([C@H]2C[C@H](O)[C@@H](CO)O2)cc1/C=C/Br [BRIVUDINE] | – | – | 0.019 to 0.035 µM | – | 33 to 143 µM | – | 96 µM | 250 to 300 µM | – | – | 160 to 300 µM |
| Nc1ccn(C[C@@H](CO)OCP(=O)(O)O)c(=O)n1 [CIDOFOVIR] | – | 0.4 µM | – | – | – | – | 0.7 µM | > 250 µM | – | – | – |
| Nc1nc(O)c2ncn(COC(CO)CO)c2n1 [GANCICLOVIR] | – | – | – | – | – | – | – | > 100 µM | – | – | – |

Reference: ChEMBL document CHEMBL3877247, “Identification of an indol-based derivative as potent and selective varicella zoster virus (VZV) inhibitor” (Eur J Med Chem, 2016)
